From PubChem BioAssay AID488948 (Broad Institute, 2010)
Inconclusive results are not listed. Activity calls are given as the source filed them.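 Rule for the calls: active = compounds raising caspase signal whose fitted AC50 is at or under a set limit scaled from top dose; inconclusive = flat fit at middling activation, or poor curve fit; inactive = the rest.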

Experiments:
[1] = tested on: MEWO unprimed cells, caspase-3/7 Glo luminescence, 3 h; experiment: caspase-3/7 activation in unprimed MEWO cells, dose response, counter-screen for Bcl2-A1 inhibitor project, cell-based, caspase-Glo luminescence, dry powder (AID 488948)
Outline: (§1)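 Incubation: 3 h compound at 37 °C, 1 h CaspaseGlo; System: unprimed MEWO cells expressing A1, no BIM or tBID priming; Medium: RPMI-1640 growth medium with 10% FBS; Technique: luminescent caspase reagent (CaspaseGlo).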

[2] = as above; conditions: MEWO unprimed cells, caspase-3/7 Glo luminescence, 3 h, hits give high values
Outline: as §1

Cc1c(CCOC(=O)c2ccc(N3CCOCC3)c([N+](=O)[O-])c2)sc[n+]1CC#N
AC50 [1]: > 100 µM (inactive)

Cn1c(=NC(=O)CCl)sc2ccccc21
max caspase activation ([2]; at 0.068 µM): -1.67% (inactive)

Cc1cc(C(=O)CCl)c(C)n1CCc1ccc(Cl)cc1
AC50 [1]: 18.4 µM

C=C1[C@@H](C)[C@H]2[C@H](Cc3ccccc3)NC(=O)[C@]23OC(=O)/C=C\[C@H](O)CCC[C@@H](C)C/C=C/[C@H]3[C@@H]1O
max caspase activation ([2]; at 2.6 µM): 2.11% (inactive)

CCSc1nnc(NC(=O)c2nc(S(=O)(=O)Cc3ccc(F)cc3)ncc2Cl)s1
max caspase activation ([2]; at 150 µM): -5.59% (inactive)

CC(C)(C)n1nc(-c2ccc(Cl)cc2)c2c(N)ncnc21
max caspase activation ([2]; at 150 µM): 4.52% (inactive)

COc1cccc(C(=O)C(C#N)=C(SC)SC)c1
max caspase activation ([2]; at 150 µM): -3.79% (inactive)

O=C(CCl)N=c1sccn1Cc1ccccc1Cl
AC50 [1]: > 150 µM (inactive)

COc1cc(/C=C(/C#N)c2nc3ccccc3[nH]2)ccc1OCC(=O)Nc1ccccc1C(C)C
max caspase activation ([2]; at 9 µM): 2.17% (inactive)

Cc1ccc(Sc2c([N+](=O)[O-])c(=O)n(C)c3ccccc23)cc1
max caspase activation ([2]; at 100 µM): 3.9% (inactive)

Cc1cccc(CS(=O)(=O)c2ncc(Cl)c(C(=O)Nc3nnc(C(C)C)s3)n2)c1
max caspase activation ([2]; at 150 µM): -3.23% (inactive)

Cc1ccc(CS(=O)(=O)c2ncc(Cl)c(C(=O)Nc3nnc(C(C)C)s3)n2)cc1
max caspase activation ([2]; at 100 µM): -3.83% (inactive)

CCc1nnc(NC(=O)c2nc(S(=O)(=O)Cc3ccccc3)ncc2Cl)s1
max caspase activation ([2]; at 0.068 µM): -1.73% (inactive)

CCOC(=O)CSC1=N/C(=C/c2ccc(-n3cncn3)cc2)C(=O)N1C(C)=O
AC50 [1]: > 150 µM (inactive)

CC(=O)N[C@H]1[C@H](O[C@H]2CC[C@@]3(C)C(CC[C@]4(C)C3CC=C3[C@@H]5CC(C)(C)CC[C@]5(C(=O)OC5OCC(O)C(O)C5O)C(O)C[C@]34C)C2(C)C)O[C@H](COC2OCC(O)C(OC3OCC(O)C(O)C3O)C2O)[C@@H](O[C@@H]2O[C@@H](C)[C@H](O)[C@@H](O)[C@H]2O[C@@H]2O[C@@H](C)[C@H](O)[C@@H](O)[C@H]2O)[C@@H]1O (some centres undefined)
max caspase activation ([2]; at 135 µM): -2.6% (inactive)

Nc1nc(F)nc2c1ncn2[C@@H]1O[C@H](CO)[C@@H](O)[C@H]1O
max caspase activation ([2]; at 0.1 µM): 2.46% (inactive)

COc1ccc(N(C(=O)CCl)C(C(=O)NCCc2ccccc2)c2cccs2)cc1Cl (centres undefined)
AC50 [1]: 15.6 µM

C/C1=C/C(=O)O[C@@H]2C[C@@H](CC[C@H](C)/C=C\CC1)O[C@@](O)(C1CSC(=O)N1)C2 (some centres undefined)
max caspase activation ([2]; at 46 µM): 1.79% (inactive)

O=C(Oc1cccc(/C=N/Nc2nc(Nc3ccccc3)nc(N3CCOCC3)n2)c1)c1ccco1
max caspase activation ([2]; at 68 µM): 2.05% (inactive)
